Inconclusive results are not listed. The source made the active and inactive calls.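 Rule for the calls: active = toxic compounds, with cells under 80% alive at a tested dose; inconclusive = one replicate called active, the other inactive; inactive = the rest.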

These results are taken from PubChem BioAssay AID588399 (Southern Research Specialized Biocontainment Screening …, 2011).

Tested on in one experiment: not listed separately
The experiment in a line: viability loss of bladder carcinoma 5637 line – cell-based, set 4, cytotoxicity control for bacterial capsule biogenesis inhibitors, dose response (AID 588399). Conditions: Bladder 5637 cells viability, CellTiter-Glo, 72 h; at 300 µM (top of the series). The method in brief: (§1)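 test system = bladder carcinoma 5637 cell line | benchmarks = Hyamine toxic control, untreated cells reference | timing = 72 h compound exposure of cells | read-out basis = percent viability versus mean of untreated cell-only wells, plus CC50 | technique = CellTiter-Glo luminescence | compound = 8 concentrations, 2.3–300 µM | replication = duplicates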
A general note: In ATP-based viability assays light output follows the ATP content of the culture.
As to `O=C(Nc1ccc(Br)cc1)c1ccc2ncsc2c1`, the viability was 142% (inactive).
In the case of `O=C(Nc1ccccn1)c1ccc2nc[nH]c2c1`, the viability was 94.7% (inactive).
Turning to `O=C(NCc1ccco1)c1ccc2nc[nH]c2c1`, the viability is 111% (inactive).
As for `COc1ccc(NC(=O)c2ccc3nc[nH]c3c2)cc1`, the viability is 104% (inactive).
In the case of `O=C(Nc1ccc(F)cc1)c1ccc2nc[nH]c2c1`, the viability was 83% (inactive).

Another experiment concerns Bladder 5637 cells viability, CellTiter-Glo, 72 h. Described as above.
Conditions: not given
The method in brief:
as §1
For the compound `COc1ccc2nc(NC(=O)c3cc(Br)c(Br)s3)[nH]c2c1`, the CC50 was under 2.34 µM.
`O=C(Nc1nc2ccc(OC(F)(F)F)cc2s1)c1ccc(Br)s1`: the CC50 was 24.6 µM.
On the same count and under the same terms, the figure for `O=C(Nc1ccc(Cl)cc1)c1ccc2[nH]ccc2c1` is 14.1 µM; for `COc1ccc2nc(NC(=O)c3ccc(Br)s3)[nH]c2c1` it is 4.43 µM; for `O=C(Nc1cccnc1)c1ccc2ncsc2c1` it is 28.3 µM.

As usually defined, the viability is a read-out of living cells in per cent, often relative to untreated cells. The term CC50 denotes the concentration at which the toxic effect on the cells reaches its halfway point.
